Assays:
[1] = biological target: T1, Neuronal acetylcholine receptor subunit alpha-7 (Homo sapiens, UniProt P36544); assay: Binding affinity to alpha7 nAChR (unknown origin)
Procedure, shortened: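 Radioligand competition on homogenates of SH-SY5Y cells transfected with human α7 nAChR. [³H]methyllycaconitine at about 0.3 nM working concentration, test ligand in serial dilution 10 pM–10 µM. Buffer 50 mM Tris–HCl pH 7.4 with 120 mM NaCl, 5 mM KCl, 2.5 mM MgCl₂, 1 mM CaCl₂. Nonspecific binding defined with 300 µM (−)-nicotine tartrate. Incubated 240 min at room temperature, then filtered on PEI-soaked GF/B and counted by scintillation. Run in triplicate; IC50 by non-linear regression, Ki by Cheng–Prusoff.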

Brain [2] = assay: Biodistribution in CD1 mouse brain measured at 60 mins by autoradiographic analysis; type: ADME, organism-based; conditions: in vivo, 1 h
[3] = biological target: Neuronal acetylcholine receptor subunit alpha-7 (Rattus norvegicus, UniProt Q05941); assay: Displacement of [3H]A-585539 from rat brain alpha7 nAChR by scintillation counting analysis
Femur = assay: Biodistribution in CD1 mouse femur at 200 to 300 kBq, iv measured at 60 mins by gamma counting analysis in presence of NS6740; type: ADME, organism-based; conditions: in vivo, 1 h
Procedure, shortened: (§1)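 Blocking study in female CD-1 mice, n = 7 per blocker, with a matching control group. SSR180711 or NS6740 given at 10 mg kg⁻¹ ip in 0.9% saline 10 min before iv radiotracer (200–300 kBq). Organs taken at 60 min p.i., weighed and gamma-counted; uptake as % ID per g wet weight. Compared with control by two-tailed independent Student's t test.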

Muscle tissue = assay: Biodistribution in CD1 mouse muscle at 200 to 300 kBq, iv measured at 60 mins by gamma counting analysis in presence of NS6740; type: ADME, organism-based; conditions: in vivo, 1 h
Procedure, shortened: (§2)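 Blocking design in female CD-1 mice, n = 7 per group. The blocker was given at 10 mg kg^-1 i.p. in 0.9% saline 10 min before i.v. 200–300 kBq [18F]radiotracer. Mice were killed at 60 min p.i. and organs weighed and gamma-counted as % ID per g wet weight. Blocked groups were compared with controls by two-tailed independent Student's t test.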

Zone of skin = assay: Biodistribution in CD1 mouse skin at 200 to 300 kBq, iv measured at 60 mins by gamma counting analysis in presence of NS6740; type: ADME, organism-based; conditions: in vivo, 1 h; procedure, shortened: as §2
Mus musculus [4] = assay: Biodistribution in CD1 mouse adrenal at 200 to 300 kBq, iv measured at 60 mins by gamma counting analysis in presence of NS6740; type: ADME, organism-based, Adrenal gland; conditions: in vivo, 1 h; procedure, shortened: as §1
Pancreas = assay: Biodistribution in CD1 mouse pancreas at 200 to 300 kBq, iv measured at 60 mins by gamma counting analysis in presence of NS6740; type: ADME, organism-based; conditions: in vivo, 1 h; procedure, shortened: as §2
Mus musculus [5] = assay: Biodistribution in CD1 mouse thymus at 200 to 300 kBq, iv measured at 60 mins by gamma counting analysis in presence of NS6740; type: ADME, organism-based; conditions: in vivo, 1 h
Procedure, shortened: (§3)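 Female CD-1 mice given 200–300 kBq tracer intravenously. Animals anaesthetised for blood and urine sampling, then killed by cervical dislocation at 5, 15, 30 or 60 min (n = 3 per time; n = 7 at 60 min). Organs removed and weighed, activity gamma-counted, expressed as % injected dose per g wet weight. Blocking arm: 10 mg/kg i.p. in 0.9% saline, 10 min before tracer; two-tailed unpaired t test versus control.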

Spleen = assay: Biodistribution in CD1 mouse spleen at 200 to 300 kBq, iv measured at 60 mins by gamma counting analysis in presence of NS6740; type: ADME, organism-based; conditions: in vivo, 1 h; procedure, shortened: as §2
Urinary bladder = assay: Biodistribution in CD1 mouse bladder at 200 to 300 kBq, iv measured at 60 mins by gamma counting analysis in presence of NS6740; type: ADME, organism-based; conditions: in vivo, 1 h; procedure, shortened: as §1
[6] = Biodistribution in CD1 mouse urine at 200 to 300 kBq, iv measured at 60 mins by gamma counting analysis in presence of NS6740; type: ADME, organism-based; conditions: in vivo, 1 h; procedure, shortened: as §3
Kidney = assay: Biodistribution in CD1 mouse kidney at 200 to 300 kBq, iv measured at 60 mins by gamma counting analysis in presence of NS6740; type: ADME, organism-based; conditions: in vivo, 1 h; procedure, shortened: as §1
Liver = assay: Biodistribution in CD1 mouse liver at 200 to 300 kBq, iv measured at 60 mins by gamma counting analysis in presence of NS6740; type: ADME, organism-based; conditions: in vivo, 1 h; procedure, shortened: as §2
Mus musculus [7] = assay: Biodistribution in CD1 mouse large intestine at 200 to 300 kBq, iv measured at 60 mins by gamma counting analysis in presence of NS6740; type: ADME, organism-based; conditions: in vivo, 1 h; procedure, shortened: as §1
Stomach = assay: Biodistribution in CD1 mouse stomach at 200 to 300 kBq, iv measured at 60 mins by gamma counting analysis in presence of NS6740; type: ADME, organism-based; conditions: in vivo, 1 h; procedure, shortened: as §2
Mus musculus [8] = assay: Biodistribution in CD1 mouse small intestine at 200 to 300 kBq, iv measured at 60 mins by gamma counting analysis in presence of NS6740; type: ADME, organism-based; conditions: in vivo, 1 h; procedure, shortened: as §2
Lung = assay: Biodistribution in CD1 mouse lung at 200 to 300 kBq, iv measured at 60 mins by gamma counting analysis in presence of NS6740; type: ADME, organism-based; conditions: in vivo, 1 h; procedure, shortened: as §2
Brain [9] = assay: Biodistribution in CD1 mouse brain at 200 to 300 kBq, iv measured at 60 mins by gamma counting analysis in presence of NS6740; type: ADME, organism-based; conditions: in vivo, 1 h; procedure, shortened: as §1
Heart = assay: Biodistribution in CD1 mouse heart at 200 to 300 kBq, iv measured at 60 mins by gamma counting analysis in presence of NS6740; type: ADME, organism-based; conditions: in vivo, 1 h; procedure, shortened: as §1
Blood = assay: Biodistribution in CD1 mouse blood at 200 to 300 kBq, iv measured at 60 mins by gamma counting analysis in presence of NS6740; type: ADME, organism-based; conditions: in vivo, 1 h; procedure, shortened: as §1
[10] = Cyclohexane-PBS distribution coefficient, log D of the compound at pH 7.2 after 30 mins by shake-flask method; type: physicochemical; conditions: pH 7.2, 0.5 h
[11] = n-Octanol-PBS distribution coefficient, log D of the compound at pH 7.2 after 30 mins by shake-flask method; type: physicochemical
[12] = Stability of the compound in Tris-HCl buffer assessed as compound remaining at pH 6.7 measured up to 2 hrs by radio-TLC analysis; type: physicochemical; conditions: read-out: Stability
Procedure, shortened: (§4)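 Tracer formulated in isotonic saline, then diluted 1:20 into 50 mM Tris–HCl (pH 6.7) or PBS (pH 7.2). Stirred at 40 °C for up to 2 h, sampled at 5, 10, 30, 60, 90 and 120 min, and analysed by radio-TLC for intact tracer.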

[13] = Stability of the compound in PBS buffer assessed as compound remaining at pH 7.2 measured up to 2 hrs by radio-TLC analysis; type: physicochemical; conditions: read-out: Stability; procedure, shortened: as §4
[14] = Stability of the compound in Tris-HCl buffer assessed as compound remaining at pH 6.7 measured at 5 mins by radio-TLC analysis; type: physicochemical; conditions: read-out: Stability; procedure, shortened: as §4
[15] = Stability of the compound in PBS buffer assessed as compound remaining at pH 7.2 measured at 5 mins by radio-TLC analysis; type: physicochemical; conditions: read-out: Stability; procedure, shortened: as §4
[16] = Ratio of drug level in brain to plasma in CD1 mouse at 200 to 300 kBq, iv measured at 15 mins; type: ADME, organism-based; conditions: read-out: BPR
Procedure, shortened: (§5)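 Female CD-1 mice injected intravenously with 200–300 kBq tracer. Animals killed at 5, 15, 30 and 60 min (n = 3; n = 7 at 60 min). Brain and plasma activity gamma-counted as % ID/g wet weight, and the brain-to-plasma ratio taken from these values.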

[17] = Ratio of drug level in brain to plasma in CD1 mouse at 200 to 300 kBq, iv measured at 60 mins; type: ADME, organism-based; conditions: read-out: BPR; procedure, shortened: as §5
[18] = Ratio of drug level in brain to plasma in CD1 mouse at 200 to 300 kBq, iv measured at 30 mins; type: ADME, organism-based; conditions: read-out: BPR; procedure, shortened: as §5
[19] = Ratio of drug level in brain to plasma in CD1 mouse at 200 to 300 kBq, iv measured at 5 mins; type: ADME, organism-based; conditions: read-out: BPR; procedure, shortened: as §5
Homo sapiens [20] = organism: Homo sapiens; assay: Selectivity ratio of Ki for human alpha4beta2 nAChR to Ki for human alpha7 nAChR
Homo sapiens [21] = organism: Homo sapiens; assay: Selectivity ratio of Ki for human alpha3beta4 nAChR to Ki for human alpha7 nAChR
[22] = biological target: Neuronal acetylcholine receptor; alpha4/beta2 (Homo sapiens, UniProt P17787+P43681); assay: Displacement of (+/-)[3H]-epibatidine from human alpha4beta2 nAChR transfected in HEK293 cells after 90 mins by liquid scintillation counting analysis; type: cell-based
Procedure, shortened: (§6)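 Homogenates of HEK293 cells transfected with human α4β2 or α3β4 nAChR, with about 0.5 nM (±)-[3H]epibatidine and compound 10 pM–10 µM. Buffer: 50 mM Tris–HCl pH 7.4 with NaCl, KCl, MgCl2 and CaCl2. Incubated 90 min at room temperature; nonspecific binding defined with 300 µM (−)-nicotine tartrate. Filtered onto PEI-soaked GF/B, scintillation counted, triplicates; IC50 by nonlinear regression, Ki by Cheng–Prusoff.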

[23] = biological target: Neuronal acetylcholine receptor; alpha3/beta4 (Homo sapiens, UniProt P30926+P32297); assay: Displacement of (+/-)[3H]-epibatidine from human alpha3beta4 nAChR transfected in HEK293 cells after 90 mins by liquid scintillation counting analysis; type: cell-based; procedure, shortened: as §6
[24] = biological target: T1, Neuronal acetylcholine receptor subunit alpha-7; assay: Displacement of [3H]-methyllycaconitine from human alpha7 nAChR transfected in human SH-SY5Y cells after 240 mins by liquid scintillation counting analysis; type: cell-based
Procedure, shortened: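 Homogenates of SH-SY5Y cells transfected with human α7 nAChR, with about 0.3 nM [3H]methyllycaconitine and compound 10 pM–10 µM in Tris–HCl pH 7.4 saline buffer. Incubated 240 min at room temperature; nonspecific binding defined with 300 µM (−)-nicotine tartrate. Filtered onto PEI-soaked GF/B, washed with ice-cold Tris, scintillation counted, triplicates; Ki via Cheng–Prusoff.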

T1 sequence (P36544 whole entry): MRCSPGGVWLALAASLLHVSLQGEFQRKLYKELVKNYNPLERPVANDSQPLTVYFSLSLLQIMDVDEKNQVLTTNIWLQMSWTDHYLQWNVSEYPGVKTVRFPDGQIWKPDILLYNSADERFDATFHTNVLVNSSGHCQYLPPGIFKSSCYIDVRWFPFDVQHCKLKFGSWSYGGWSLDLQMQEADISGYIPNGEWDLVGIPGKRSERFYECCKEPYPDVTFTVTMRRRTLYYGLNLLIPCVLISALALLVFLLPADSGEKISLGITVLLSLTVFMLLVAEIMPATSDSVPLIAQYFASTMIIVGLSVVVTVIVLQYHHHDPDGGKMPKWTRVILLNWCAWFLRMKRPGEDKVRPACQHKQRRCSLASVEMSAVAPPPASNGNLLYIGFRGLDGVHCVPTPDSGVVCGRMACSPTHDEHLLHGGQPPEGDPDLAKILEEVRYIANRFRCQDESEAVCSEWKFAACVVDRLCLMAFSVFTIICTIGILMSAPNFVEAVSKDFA
Chain of Neuronal acetylcholine receptor; alpha3/beta4 (P30926 whole entry): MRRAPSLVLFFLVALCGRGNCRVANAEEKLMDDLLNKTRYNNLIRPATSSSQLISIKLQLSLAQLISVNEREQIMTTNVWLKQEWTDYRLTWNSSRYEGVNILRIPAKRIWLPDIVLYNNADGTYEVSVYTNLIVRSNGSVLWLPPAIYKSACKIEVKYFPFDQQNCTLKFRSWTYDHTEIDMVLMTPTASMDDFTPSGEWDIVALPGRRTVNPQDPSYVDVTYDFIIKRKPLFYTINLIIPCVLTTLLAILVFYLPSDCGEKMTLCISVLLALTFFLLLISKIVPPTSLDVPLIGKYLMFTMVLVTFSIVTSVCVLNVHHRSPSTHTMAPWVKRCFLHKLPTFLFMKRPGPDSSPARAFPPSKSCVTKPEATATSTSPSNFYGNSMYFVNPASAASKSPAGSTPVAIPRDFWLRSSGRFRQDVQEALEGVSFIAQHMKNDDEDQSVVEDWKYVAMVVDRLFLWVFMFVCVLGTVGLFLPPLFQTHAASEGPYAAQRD
Chain of Neuronal acetylcholine receptor; alpha3/beta4 (P32297 whole entry): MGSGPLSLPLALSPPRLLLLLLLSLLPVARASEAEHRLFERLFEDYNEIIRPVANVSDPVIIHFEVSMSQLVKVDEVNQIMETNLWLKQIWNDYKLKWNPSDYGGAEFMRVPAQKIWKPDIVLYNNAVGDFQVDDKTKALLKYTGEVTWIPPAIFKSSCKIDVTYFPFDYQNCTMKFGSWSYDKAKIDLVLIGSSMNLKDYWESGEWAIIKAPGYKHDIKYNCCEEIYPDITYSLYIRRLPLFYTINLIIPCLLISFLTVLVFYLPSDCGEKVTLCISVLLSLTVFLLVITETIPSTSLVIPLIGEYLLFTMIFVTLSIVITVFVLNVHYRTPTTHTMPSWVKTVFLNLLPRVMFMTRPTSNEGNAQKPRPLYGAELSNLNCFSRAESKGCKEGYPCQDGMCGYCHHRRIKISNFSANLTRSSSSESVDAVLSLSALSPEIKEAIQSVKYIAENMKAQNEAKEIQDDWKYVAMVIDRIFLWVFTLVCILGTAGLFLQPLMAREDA
Chain of Neuronal acetylcholine receptor subunit alpha-7 (Rattus norvegicus, UniProt Q05941) (Q05941 whole entry): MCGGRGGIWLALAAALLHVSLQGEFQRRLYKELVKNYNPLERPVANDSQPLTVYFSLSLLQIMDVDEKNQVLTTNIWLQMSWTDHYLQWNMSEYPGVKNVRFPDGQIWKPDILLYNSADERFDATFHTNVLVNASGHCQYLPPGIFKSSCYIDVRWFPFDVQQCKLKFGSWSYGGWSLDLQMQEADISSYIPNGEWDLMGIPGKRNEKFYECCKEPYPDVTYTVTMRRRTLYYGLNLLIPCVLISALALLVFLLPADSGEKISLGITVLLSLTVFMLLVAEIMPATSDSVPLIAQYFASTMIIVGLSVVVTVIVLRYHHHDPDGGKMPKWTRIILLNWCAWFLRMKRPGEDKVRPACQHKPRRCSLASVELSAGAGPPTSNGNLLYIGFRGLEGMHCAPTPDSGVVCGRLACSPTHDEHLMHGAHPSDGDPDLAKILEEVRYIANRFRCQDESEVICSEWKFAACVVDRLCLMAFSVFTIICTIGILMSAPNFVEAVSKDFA
Chain of Neuronal acetylcholine receptor; alpha4/beta2 (P17787 whole entry): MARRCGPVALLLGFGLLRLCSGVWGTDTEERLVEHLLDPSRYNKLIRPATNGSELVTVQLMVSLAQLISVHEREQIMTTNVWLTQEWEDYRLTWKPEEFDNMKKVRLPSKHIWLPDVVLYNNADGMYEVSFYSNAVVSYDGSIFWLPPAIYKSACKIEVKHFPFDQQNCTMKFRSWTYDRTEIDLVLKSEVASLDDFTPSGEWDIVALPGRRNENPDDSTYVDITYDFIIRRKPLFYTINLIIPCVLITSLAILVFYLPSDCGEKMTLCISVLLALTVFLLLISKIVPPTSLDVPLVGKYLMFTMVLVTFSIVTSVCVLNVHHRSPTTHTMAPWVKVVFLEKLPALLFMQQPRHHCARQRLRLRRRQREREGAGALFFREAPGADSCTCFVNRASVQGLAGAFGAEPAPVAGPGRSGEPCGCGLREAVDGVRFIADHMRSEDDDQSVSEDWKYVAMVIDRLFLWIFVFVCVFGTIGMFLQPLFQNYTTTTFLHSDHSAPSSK
Chain of Neuronal acetylcholine receptor; alpha4/beta2 (P43681 whole entry): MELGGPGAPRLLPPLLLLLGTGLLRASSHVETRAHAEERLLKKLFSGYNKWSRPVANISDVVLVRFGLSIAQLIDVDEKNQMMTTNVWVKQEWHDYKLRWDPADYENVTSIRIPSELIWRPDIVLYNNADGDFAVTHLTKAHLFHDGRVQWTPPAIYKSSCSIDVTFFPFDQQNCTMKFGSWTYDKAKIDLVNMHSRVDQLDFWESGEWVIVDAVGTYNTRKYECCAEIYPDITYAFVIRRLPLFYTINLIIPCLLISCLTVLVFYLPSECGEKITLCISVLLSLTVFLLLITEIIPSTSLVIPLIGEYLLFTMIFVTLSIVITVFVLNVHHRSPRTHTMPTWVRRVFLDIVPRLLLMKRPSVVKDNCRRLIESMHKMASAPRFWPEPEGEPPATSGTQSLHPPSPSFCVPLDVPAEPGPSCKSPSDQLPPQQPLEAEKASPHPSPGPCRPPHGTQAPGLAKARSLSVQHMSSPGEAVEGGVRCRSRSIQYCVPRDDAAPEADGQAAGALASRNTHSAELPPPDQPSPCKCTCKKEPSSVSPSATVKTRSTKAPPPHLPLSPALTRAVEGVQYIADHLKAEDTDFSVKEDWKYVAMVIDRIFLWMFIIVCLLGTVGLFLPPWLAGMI

`Fc1ccc(-c2nnc(N3CCN4CCC3CC4)o2)cc1` gave a Ki [1] of 11.6 nM.

`[18F]c1ccc(-c2nnc(N3CCN4CCC3CC4)o2)cc1` showed a Drug uptake (Brain [2]) of 1.73 % ID/g.

Work on `O=C(c1ccc(-c2cccc(C(F)(F)F)c2)o1)N1CCN2CCC1CC2` yielded a Ki [3] of 1.1 nM, a Drug uptake (Femur) of 1.49 % ID/g and a Drug uptake (Muscle tissue) of 1.05 % ID/g. It also gave a Drug uptake (Zone of skin) of 1.7 % ID/g, a Drug uptake (Mus musculus [4]) of 2.51 % ID/g and a Drug uptake (Pancreas) of 3.04 % ID/g. The Drug uptake (Mus musculus [5]) was 2.25 % ID/g, the Drug uptake (Spleen) was 6.57 % ID/g and the Drug uptake (Urinary bladder) was 1.45 % ID/g. The Drug uptake [6] was 218 % ID/g, the Drug uptake (Kidney) was 11.7 % ID/g and the Drug uptake (Liver) was 6.67 % ID/g. It also gave a Drug uptake (Mus musculus [7]) of 5.11 % ID/g, a Drug uptake (Stomach) of 9.71 % ID/g and a Drug uptake (Mus musculus [8]) of 15.3 % ID/g. The Drug uptake (Lung) was 4.56 % ID/g, the Drug uptake (Brain [9]) was 0.14 % ID/g and the Drug uptake (Heart) was 1.77 % ID/g. For the same compound, the Drug uptake (Blood) was 0.75 % ID/g.

With `[18F]CCn1ccc2ccc(-c3nnc(N4CCN5CCC4CC5)o3)cc21` the logD [10] was -2.05, the logD at 0.5 h [11] was 1.11 and the remaining at 2 h [12] was no less than 97%. For the same compound, the remaining at 2 h [13] was no less than 97%, the remaining at 5 min [14] was 98% and the remaining at 5 min [15] was 98%. For the same compound, the Kp at 0.25 h [16] was 0.18, the Kp at 1 h [17] was 0.26 and the Kp at 0.5 h [18] was 0.19. For the same compound, the Kp at 5 min [19] was 0.11.

For `FCCn1ccc2ccc(-c3nnc(N4CCN5CCC4CC5)o3)cc21`, the Ratio Ki (Homo sapiens [20]) was greater than 400, the Ratio Ki (Homo sapiens [21]) was 40.8 and the Ki [22] was greater than 1000 nM. The Ki [23] was 102 nM and the Ki [24] was 2.5 nM.

Source: ChEMBL document CHEMBL2380270, “Radiosynthesis and first evaluation in mice of [(18)F]NS14490 for molecular imaging of α7 nicotinic acetylcholine receptors” (Bioorg Med Chem, 2013)
